Assay [1] concerns Enterococcus faecalis. As to the kind of experiment: Antimicrobial activity against Enterococcus faecalis 2215770 B-T isolated from patient with pyelonephritis assessed as >3-log reduction in urinary bacterial titer after 16 hrs. The format is functional, Urine. In outline: (§1)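 Urine was collected before dosing and on day 3 of i.v. therapy (steady state), in 4-h intervals from infusion start (0–4 to 20–24 h), stored at −80°C and sterile filtered. It was serially diluted twofold (1:0 to 1:131,072) in the patient's drug-free pre-dose urine. Microdilution used an inoculum of 1.0 x 10^6–9.5 x 10^6 CFU/ml, incubated 18 h at 37°C, then subcultured 24 h on blood agar. The endpoint was >99.9% kill, reported as reciprocal titer.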

Assay [2] deals with Escherichia coli. As to the kind of experiment: Antimicrobial activity against Escherichia coli 2297257 B-W isolated from patient with pyelonephritis assessed as >3-log reduction in urinary bacterial titer after 8 hrs. The format is functional, Urine.
In assay [3] the test system is Staphylococcus haemolyticus. As to the kind of experiment: Antimicrobial activity against Staphylococcus haemolyticus 1949819 B-M isolated from patient with pyelonephritis assessed as >3-log reduction in urinary bacterial titer after 16 hrs. Format: functional, Urine.
In assay [4] the test system is Escherichia coli. In words: Antimicrobial activity against Escherichia coli 1889646 B-F isolated from patient with pyelonephritis assessed as >3-log reduction in urinary bacterial titer after 20 hrs. Format: functional, Urine. In outline: (§2)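 Urine was collected on day 3 of i.v. therapy (steady state) over 4-h intervals from infusion start (0–4 to 20–24 h), stored at –80°C and sterile filtered. It was serially diluted twofold (1:0 up to 1:131,072) in the patient's own pre-dose drug-free urine. Microdilution used a final inoculum of 1.0 x 10^6 to 9.5 x 10^6 CFU/ml, incubated 18 h at 37°C in air. 10 µl was subcultured onto 5% blood Columbia agar for 24 h at 37°C. The bactericidal endpoint was >99.9% (>3-log) kill, reported as a reciprocal titer.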

A short description of assay [5]: T>MIC in Pseudomonas aeruginosa infected in thigh of neutropenic mouse at 500 mg/kg, iv administered every 8 hrs. Format: functional.
The test system of assay [6] is Enterococcus faecalis. As to the kind of experiment: Antimicrobial activity against Enterococcus faecalis 2215770 B-T isolated from patient with pyelonephritis assessed as >3-log reduction in urinary bacterial titer after 20 hrs. Format: functional, Urine. In outline:
as §1

Assay [7] concerns Staphylococcus haemolyticus. In words: Antimicrobial activity against Staphylococcus haemolyticus 1949819 B-M isolated from patient with pyelonephritis by Etest. Format: functional.
The subject of assay [8] is Escherichia coli. In words: Antimicrobial activity against Escherichia coli 1780063 B-A isolated from patient with pyelonephritis by Etest. The format is functional.
Assay [9] concerns Escherichia coli. In words: Antimicrobial activity against Escherichia coli 1889646 B-F isolated from patient with pyelonephritis assessed as >3-log reduction in urinary bacterial titer after 4 hrs. The format is functional, Urine. An outline of the steps:
as §2

In assay [10] the test system is Escherichia coli. As to the kind of experiment: Antimicrobial activity against Escherichia coli 2062717 B-P isolated from patient with pyelonephritis assessed as >3-log reduction in urinary bacterial titer after 24 hrs. Format: functional, Urine.
In assay [11] the test system is Escherichia coli. In words: Antimicrobial activity against Escherichia coli 1780063 B-A isolated from patient with pyelonephritis assessed as >3-log reduction in urinary bacterial titer after 8 hrs. Format: functional, Urine. In outline: as §1
Assay [12] has as its system Escherichia coli. In words: Antimicrobial activity against Escherichia coli 1949825 B-K isolated from patient with pyelonephritis assessed as >3-log reduction in urinary bacterial titer after 16 hrs. Format: functional, Urine. An outline of the steps:
(§3)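 Patient urine was collected on day 3 of i.v. therapy (steady state) over 4-h intervals after infusion start, stored at –80°C, and sterile filtered. It was twofold serially diluted (1:0 to 1:131,072) in the patient's own pre-dose drug-free urine, inoculated to 1.0 x 10^6–9.5 x 10^6 CFU/ml, and incubated for 18 h at 37°C. Subcultures were grown on blood agar for 24 h. The UBT is the reciprocal of the highest dilution giving >99.9% kill.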

In assay [13] the test system is Escherichia coli. In words: Antimicrobial activity against Escherichia coli 1949825 B-K isolated from patient with pyelonephritis assessed as >3-log reduction in urinary bacterial titer after 20 hrs. Format: functional, Urine. An outline of the steps:
as §3

The subject of assay [14] is Serratia marcescens. In words: Antimicrobial activity against Serratia marcescens 2297260 B-U isolated from patient with pyelonephritis assessed as >3-log reduction in urinary bacterial titer after 8 hrs. Format: functional, Urine.
Assay [15] concerns Staphylococcus aureus. In words: Antimicrobial activity against Staphylococcus aureus 2215767-9 B-S isolated from patient with pyelonephritis assessed as >3-log reduction in urinary bacterial titer after 24 hrs. Format: functional, Urine.
In assay [16] the test system is Escherichia coli. As to the kind of experiment: Antimicrobial activity against Escherichia coli 1889647 B-H isolated from patient with pyelonephritis by Etest. The format is functional.
For assay [17], the system named is Staphylococcus epidermidis. In words: Antimicrobial activity against Staphylococcus epidermidis 2297262-9 B-V isolated from patient with pyelonephritis assessed as >3-log reduction in urinary bacterial titer after 24 hrs. The format is functional, Urine.
The test system of assay [18] is Enterococcus faecalis. In words: Antimicrobial activity against Enterococcus faecalis 2297262-10 B-V isolated from patient with pyelonephritis assessed as >3-log reduction in urinary bacterial titer after 12 hrs. Format: functional, Urine. In outline:
as §1

The subject of assay [19] is Staphylococcus aureus. In words: Antimicrobial activity against Staphylococcus aureus 1889640 A-Z isolated from patient with pyelonephritis assessed as >3-log reduction in urinary bacterial titer after 8 hrs. Format: functional, Urine.
Assay [20] concerns Staphylococcus epidermidis. In words: Antimicrobial activity against Staphylococcus epidermidis 1949822 B-J isolated from patient with pyelonephritis assessed as >3-log reduction in urinary bacterial titer after 24 hrs. Format: functional, Urine.
Assay [21] deals with Escherichia coli. As to the kind of experiment: Antimicrobial activity against Escherichia coli 1655646 A-Y isolated from patient with pyelonephritis assessed as >3-log reduction in urinary bacterial titer after 4 hrs. Format: functional, Urine. An outline of the steps: as §1
Assay [22] has as its system Pseudomonas aeruginosa. In words: Antimicrobial activity against Pseudomonas aeruginosa 1821383 B-E isolated from patient with pyelonephritis by Etest. The format is functional.
The subject of assay [23] is Escherichia coli. In words: Antimicrobial activity against Escherichia coli 1655646 A-Y isolated from patient with pyelonephritis assessed as >3-log reduction in urinary bacterial titer after 16 hrs. Format: functional, Urine. In outline: as §1
Assay [24] concerns Staphylococcus epidermidis. In words: Antimicrobial activity against Staphylococcus epidermidis 2297262-9 B-V isolated from patient with pyelonephritis assessed as >3-log reduction in urinary bacterial titer after 20 hrs. The format is functional, Urine.
Assay [25] has as its system Escherichia coli. In words: Antimicrobial activity against Escherichia coli 1780064 A-X isolated from patient with pyelonephritis assessed as >3-log reduction in urinary bacterial titer after 24 hrs. The format is functional, Urine. In outline:
as §2

The subject of assay [26] is Staphylococcus aureus. As to the kind of experiment: Antimicrobial activity against Staphylococcus aureus 2215767-9 B-S isolated from patient with pyelonephritis assessed as >3-log reduction in urinary bacterial titer after 8 hrs. The format is functional, Urine.
Assay [27] relates to Staphylococcus epidermidis. In words: Antimicrobial activity against Staphylococcus epidermidis 2297262-9 B-V isolated from patient with pyelonephritis by Etest. Format: functional.
Assay [28] deals with Pseudomonas aeruginosa. As to the kind of experiment: Antimicrobial activity against Pseudomonas aeruginosa 1821383 B-E isolated from patient with pyelonephritis assessed as >3-log reduction in urinary bacterial titer after 4 hrs. Format: functional, Urine.
The subject of assay [29] is Escherichia coli. As to the kind of experiment: Antimicrobial activity against Escherichia coli 1780064 A-X isolated from patient with pyelonephritis assessed as >3-log reduction in urinary bacterial titer after 20 hrs. Format: functional, Urine. An outline of the steps:
as §2

For assay [30], the system named is Escherichia coli. As to the kind of experiment: Antimicrobial activity against Escherichia coli 1821386 B-D isolated from patient with pyelonephritis by Etest. Format: functional.
For assay [31], the system named is Escherichia coli. In words: Antimicrobial activity against Escherichia coli 2062716 B-R isolated from patient with pyelonephritis assessed as >3-log reduction in urinary bacterial titer after 12 hrs. The format is functional, Urine. In outline: as §3
The test system of assay [32] is Escherichia coli. In words: Antimicrobial activity against Escherichia coli 1821386 B-D isolated from patient with pyelonephritis assessed as >3-log reduction in urinary bacterial titer after 20 hrs. Format: functional, Urine. An outline of the steps: as §2
The subject of assay [33] is Escherichia coli. In words: Antimicrobial activity against Escherichia coli 1655646 A-Y isolated from patient with pyelonephritis assessed as >3-log reduction in urinary bacterial titer after 12 hrs. Format: functional, Urine. In outline:
as §1

The subject of assay [34] is Escherichia coli. As to the kind of experiment: Antimicrobial activity against Escherichia coli 1780064 A-X isolated from patient with pyelonephritis by Etest. The format is functional.
In assay [35] the test system is Serratia marcescens. As to the kind of experiment: Antimicrobial activity against Serratia marcescens 2297260 B-U isolated from patient with pyelonephritis assessed as >3-log reduction in urinary bacterial titer after 20 hrs. Format: functional, Urine.

≈ marks a conversion by molar mass, not a printed value. Where only a bound is given, the exact number is not on record here.

A word on the MIC: it is the lowest concentration found to suppress growth. Low values mean greater potency, high ones weaker potency. Regarding `C[C@@H](O)[C@H]1C(=O)N2C(C(=O)O)=C(S[C@@H]3CN[C@H](CNS(N)(=O)=O)C3)[C@H](C)[C@H]12` [DORIPENEM], the urinary bactericidal titer with Enterococcus faecalis [1] was found to be 512 reciprocal titer; in the assay on Escherichia coli [2] it was 2048 reciprocal titer; in assay [3], 128 reciprocal titer; with Escherichia coli [4], 65500; with Enterococcus faecalis [6] it was 2048 reciprocal titer; in the assay on Escherichia coli [9], 65500 reciprocal titer. Moreover, the urinary bactericidal titer in the assay with Escherichia coli [10] came out at 2048 reciprocal titer; with Escherichia coli [11], 1024 reciprocal titer; with Escherichia coli [12] it was 2048 reciprocal titer; in the assay on Escherichia coli [13] it was 4096 reciprocal titer. The “fT>MIC” value in assay [5] is 20%. In addition, the values for the MIC (in [7]; against Escherichia coli [8]) were 1 µg/mL (≈ 2.38 µM) and 0.03 µg/mL (≈ 0.0713 µM), respectively.
As to `C[C@H]1COc2c(N3CCN(C)CC3)c(F)cc3c(=O)c(C(=O)O)cn1c23.C[C@H]1COc2c(N3CCN(C)CC3)c(F)cc3c(=O)c(C(=O)O)cn1c23.O` [LEVOFLOXACIN], the urinary bactericidal titer is 256 reciprocal titer in the assay on Serratia marcescens [14]; 0 reciprocal titer with Staphylococcus aureus [15]; 2 reciprocal titer in assay [17]; 0 reciprocal titer with Enterococcus faecalis [18]; 128 reciprocal titer in the assay on Staphylococcus aureus [19]; 1 reciprocal titer in assay [20]. The urinary bactericidal titer in the assay on Escherichia coli [21] came to 2048 reciprocal titer; in the assay on Escherichia coli [23], 1024 reciprocal titer; in assay [24] it was 2 reciprocal titer; with Escherichia coli [25], 128 reciprocal titer; with Staphylococcus aureus [26], 0 reciprocal titer; in the assay with Pseudomonas aeruginosa [28] it was 32 reciprocal titer. The urinary bactericidal titer with Escherichia coli [29] came out at 256 reciprocal titer; in the assay with Escherichia coli [31], 512 reciprocal titer; with Escherichia coli [32], 2048 reciprocal titer; with Escherichia coli [33] it was 2048 reciprocal titer; with Serratia marcescens [35], 32 reciprocal titer. Also, the MIC with Escherichia coli [16] is less than 0.03 µg/mL; against Pseudomonas aeruginosa [22], 0.25 µg/mL; in assay [27] it was more than 32 µg/mL; with Escherichia coli [30], less than 0.03 µg/mL; in the assay with Escherichia coli [34], 0.047 µg/mL.

Values taken from ChEMBL document CHEMBL1649151, “Urinary bactericidal activity of Doripenem versus that of levofloxacin in patients with complicated urinary tract infections or pyelonephritis” (Antimicrob Agents Chemother, 2009).
